Screening results: PubChem BioAssay, several laboratories
Sampled rows, rich in hits. Any-hit rate of the full collection: about 29%.
tolC growth inh = blocks growth of E. coli BW25113 tolC mutant. OD615. growth inhibition, % at 10 µM (by protocol). hit rate 2.2% among 65,000. AID 573;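 active = growth inhibition at or above a cutoff equal to the mean over every tested compound plus 3 SD, cut at about 60% in these data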;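 also: growth measured after 20 h incubation at 37 °C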
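Doses: one dose of 10 µM final / Material: E. coli BW25113 ΔtolC::kan, tolC deletion mutant strain / Buffer or medium: LB with kanamycin 50 µg/mL / Evaluation: percent growth inhibition / Detection: optical density read at 615 nm / Incubation: 37 °C, 20 h exposure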
CYP2C9 act = CYP2C9 (human) activation. P11712. recombinant CYP2C9, luciferin-H conversion, luminescence; active compounds read high; factor 1 = untreated enzyme, 0 = blocked. activation factor at 5 µM. hit rate 1.4% among 96,000;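 active = activation factor of 2 or more for CYP2C9 at a 5 µM dose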;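 also: 0 = sulfaphenazole-blocked wells and 1 = vehicle-only wells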
CYP2C19 act = increases human CYP2C19 enzyme activity | P33261 | recombinant CYP2C19, luciferin-H EGE luminescence; active compounds read high; 0 = fully inhibited enzyme, 1 = untreated enzyme | activation factor at 5 µM | 96,000 tested, under 10 active;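 active = activation factor of at least 2 at 5 µM in the primary screen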;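 also: 0 = wells with 2.5 mM tranylcypromine and 1 = vehicle-only wells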
Target sequence (P33261 whole entry, looked up): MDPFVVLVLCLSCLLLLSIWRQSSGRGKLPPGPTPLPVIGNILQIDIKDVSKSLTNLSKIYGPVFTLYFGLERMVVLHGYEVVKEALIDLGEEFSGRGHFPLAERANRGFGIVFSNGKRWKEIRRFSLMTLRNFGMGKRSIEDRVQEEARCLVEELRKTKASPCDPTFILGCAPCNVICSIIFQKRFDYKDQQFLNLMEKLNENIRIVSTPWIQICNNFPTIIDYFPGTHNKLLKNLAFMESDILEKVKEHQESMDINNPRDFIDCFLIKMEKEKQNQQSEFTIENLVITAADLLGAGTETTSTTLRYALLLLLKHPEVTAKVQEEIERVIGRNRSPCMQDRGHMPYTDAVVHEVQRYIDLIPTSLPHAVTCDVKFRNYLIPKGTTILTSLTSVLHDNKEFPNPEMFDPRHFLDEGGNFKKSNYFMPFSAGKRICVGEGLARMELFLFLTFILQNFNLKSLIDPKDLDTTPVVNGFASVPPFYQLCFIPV
E coli WT exp = growth inhibitors of E. coli BW25113 wild type | growth inhibition, % at 100 µM | hit rate 0.15% among 98,000 | OD600 absorbance | AID 710;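 active = growth inhibition above about 50% at one test dose, limit read from the data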;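 also: growth measured after 20 h incubation at 37 °C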
CYP2C9 inh = human CYP2C9 inhibition; P11712; CYP2C9 Supersomes, luciferin-H conversion, luminescence; inhibition, % at 5 µM; hit rate 20% among 96,000;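 active = blocking of liver enzyme CYP2C9 beyond about 50% at 5 µM, limit read from the data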
CYP2C19 inh = inhibitors of human CYP2C19; inhibition, % at 5 µM; AID 778; hit rate 21% among 96,000; CYP2C19 Supersomes, luciferin-H EGE luminescence, 30 min; P33261;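 active = CYP2C19 inhibition above a set limit at 5 µM in the primary screen, cut at about 50% in these data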;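 also: plate controls were negative control wells for no effect and 2.5 mM tranylcypromine positive control for full effect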
Starred values were filed as active, the others as inactive; / = no result shown.

SMILES	tolC growth inh	CYP2C9 act	CYP2C19 act	E coli WT exp	CYP2C9 inh	CYP2C19 inh
CCN=C1SC(C(=O)Nc2cccc(C)c2)CC(=O)N1CC (stereo not drawn)	/	2.4*	0.2	1	-141	80*
CCSc1nnc(NC(=O)c2cc(C)on2)s1	10	0.4	1	22	58*	1
O=C(O)c1cccnc1SC1CC(=O)N(Cc2ccccc2)C1=O (stereo not drawn)	-8	1	1.1	3	4	-13
CSc1ccc(CNc2ccc(C)c(C)c2)cc1	/	1	0	-2	0	98*
Cn1ccnc1SCC(=O)c1cccc(Br)c1	/	0.8	0.1	4	17	86*
Cc1cc(C(=O)Nc2nnc(C(F)(F)F)s2)no1	17	0.5	0.8	11	54*	18
CCN=C(Nc1ccc2c(c1)OCO2)SC1CC(=O)N(c2ccccc2F)C1=O (stereo not drawn)	1	0	0.5	-10	100*	47
O=C(NC1CC2CCCC(C1)N2S(=O)(=O)c1ccccc1)C1CCCCC1 (stereo not drawn)	/	0.4	0.7	3	60*	27
CCN1CCN(CC(=O)Nc2ccc(C)cc2C)C(=O)C1=O	2	0.5	0.8	7	50	24
Cc1cccc(C)c1NC(=O)CSCc1cccc(CSCC(=O)Nc2c(C)cccc2C)n1	/	0.8	0.9	-9	17	7
COc1cccc(-c2noc(CCC(=O)NC3CCCCC3)n2)c1	-4	1.5	0.9	4	-54	8
O=C(CN1C(=O)C2CC=CCC2C1=O)Nc1nc2ccccc2[nH]1 (stereo not drawn)	-6	1	1	-7	2	-5
O=C(O)c1ccccc1C(=O)N1CCN(c2cccc(Cl)c2)CC1	-15	/	/	1	/	/
CC(=O)Oc1cc2c(C(C)=O)coc2c2ccccc12	-11	1.2	0.9	0	-21	6
CC(C)OC(=O)CN1CCN(S(=O)(=O)c2cc(Cl)ccc2Cl)CC1	4	2.1*	0.2	4	-114	83*
CCCCNC(=O)C(Cc1ccccc1)NS(=O)(=O)c1ccc2c(c1)c(=O)n(C)c(=O)n2C (stereo not drawn)	/	0.5	0.7	3	49	27
CCOC(=O)C1=C(Cc2ccc(F)cc2)C(=O)c2ccccc2C1=O	/	0.6	0.1	9	42	87*
CS(=O)(=O)N(CCc1ccccc1)CC(=O)N1CCCCC1	4	1.1	0.9	5	-10	7
Cc1ccc(CNc2ccc(N3CCOCC3)cc2)s1	-5	0.8	0.4	-1	18	65*
COc1cccc(C(=O)N2CCN(C3CCC(c4ccccc4)CC3)CC2)c1 (stereo not drawn)	2	0.7	0.1	11	34	91*
O=C(CCCSc1nnc(SCCCC(=O)c2ccc(F)cc2)s1)c1ccc(F)cc1	/	0.2	0.4	-17	76*	56*
CCOCC(=O)Nc1cccc(Br)c1	7	1	0.8	16	-4	16
CSc1ncc(Cl)c(C(=O)C(C#N)c2nc3c(C)cc(C)cc3c(=O)[nH]2)n1 (stereo not drawn)	96*	/	/	-11	/	/
Cn1c(=O)c2c(n(C)c1=O)=NC1(CCCCC1)N=2	-15	0.9	0.9	6	13	12
COCCn1c(SCC(=O)NCc2cccs2)nnc1-c1ccc(OC)cc1	-22	1	1	4	4	5
SMILES	tolC growth inh	CYP2C9 act	CYP2C19 act	E coli WT exp	CYP2C9 inh	CYP2C19 inh
CSc1cccc(NC(=O)C2CCN(S(=O)(=O)c3ccc(F)cc3)CC2)c1	10	1	0.8	-11	-4	23
CC(=O)c1cccc(NC(=O)Cc2ccc3c(c2)CCCC3)c1	/	2.6*	0.8	-1	-164	17
O=C(/C=C\Nc1cccc(F)c1)c1ccc2c(c1)OCO2	1	0.7	1	-2	31	-4
Cc1onc(-c2c(F)cccc2Cl)c1C(=O)N1C=CC(C(F)(F)Cl)=NCC1	/	0.7	0.4	-2	29	58*
COC(=O)c1[nH]c2cc(OC)ccc2c1NC(=O)CN1CCN(c2cccc(C)c2)C(C)C1 (stereo not drawn)	16	0.7	0.9	-4	31	14
COc1cc(-c2cc(N)n(S(=O)(=O)c3ccccc3)n2)cc(OC)c1OC	/	0	0	-1	98*	96*
Cc1ccc(S(=O)(=O)Nc2ccc(S(=O)(=O)N3CCCC3)cc2)cc1	25	0	0.3	-1	98*	68*
Cc1ccc(N(C)C(=O)N2CCN(S(=O)(=O)c3ccc(C)c(C)c3)CC2)cc1	/	0.2	0	-14	78*	98*
O=C(Cn1cnc2c(nnn2-c2cccc(Cl)c2)c1=O)N1CCCC1	-1	1.7	0.9	-9	-67	10
Cc1ccc(-n2ncc3c(=O)[nH]c(SCC(=O)N4CCN(c5ccccc5)CC4)nc32)cc1	-24	/	/	/	/	/
CCCCOc1c(Br)cc(/C=C2\N=C(C)OC2=O)cc1OCC	/	0.8	0.9	1	15	6
CC(C)C(=O)Nc1nnc(CCN2CCCCC2)s1	/	1.1	0.9	5	-10	7
CCCCN(C)CCCNC(=O)CC1Oc2ccccc2NC1=O (stereo not drawn)	-5	1.1	1.2	4	-10	-22
Cn1c(=O)c2c(nc(CN3CCN(c4cccc(Cl)c4)CC3)n2CCc2ccccc2)n(C)c1=O	25	/	/	/	/	/
O=C(Nc1cc(C(F)(F)F)ccc1N1CCOCC1)c1ccco1	0	1.1	1.1	-7	-14	-11
Cc1nn(-c2ccccc2)c2c1C(c1ccccc1)C(C#N)=C(N)O2 (stereo not drawn)	-1	0.1	0.1	7	87*	90*
COc1ccc(N2CCN(C(=O)c3cc4c(-c5ccc(Cl)cc5)nn(C)c4s3)CC2)cc1	7	0.4	0.8	-8	64*	23
C=CCn1c(SCC(=O)Nc2sccc2C(N)=O)nc2sc(C)c(C)c2c1=O	-16	/	/	-8	/	/
O=C(NCc1ccccc1)C1CCCN1S(=O)(=O)c1cccc2cccnc12 (stereo not drawn)	7	1.8	0.7	-2	-80	30
O=C1NC(=Nc2cccc(Cl)c2)SC1Cc1cccc(Cl)c1Cl (stereo not drawn)	/	0.8	0.9	-5	22	10
COc1cc(/C=C2/C(=N)N3C=CSC3=NC2=O)ccc1OCCCOc1cc(C)ccc1C	/	0.7	0.8	-3	33	21
COc1ccc(C(c2c(O)cc(C)oc2=O)c2c(O)cc(C)oc2=O)cc1	/	0.7	0.9	-5	35	7
CCCCOc1ccc(C(=O)Nc2ccncc2)cc1	40	0	0	3	99*	99*
O=C(C[n+]1ccc(C(=O)N/N=C/c2ccc(Br)cc2)cc1)c1ccccc1	/	0.7	0.3	-9	34	74*
Cc1ccc(-c2csc3ncnc(N4CCN(C(=O)c5ccccc5)CC4)c23)cc1	/	0.2	0.3	-12	79*	73*
CCOC(=O)C(CC)Sc1nc2c(c(=O)[nH]c(=O)n2C)n1CCc1ccccc1 (stereo not drawn)	27	0.2	0.4	6	78*	60*
